Experimental data: ChEMBL document CHEMBL1141405, “Design and synthesis of novel sulfonamide-containing bradykinin hB2 receptor antagonists. 2. Synthesis and structure-activity relationships of alpha,alpha-cycloalkylglycine sulfonamides” (J Med Chem, 2007)

What was measured:
B1 bradykinin receptor = molecular target: T1, B1 bradykinin receptor (Homo sapiens, UniProt P46663); experiment: Binding affinity to human bradykinin B1 receptor
T1 sequence (P46663 whole entry): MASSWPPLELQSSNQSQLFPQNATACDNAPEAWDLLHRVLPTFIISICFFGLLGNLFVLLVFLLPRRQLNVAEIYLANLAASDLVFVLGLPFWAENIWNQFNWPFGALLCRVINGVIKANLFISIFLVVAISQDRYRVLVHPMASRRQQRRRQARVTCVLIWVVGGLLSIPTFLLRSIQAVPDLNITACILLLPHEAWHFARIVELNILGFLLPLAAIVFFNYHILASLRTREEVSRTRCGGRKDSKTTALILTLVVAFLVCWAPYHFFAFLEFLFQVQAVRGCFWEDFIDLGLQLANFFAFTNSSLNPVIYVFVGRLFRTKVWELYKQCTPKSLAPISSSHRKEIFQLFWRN

[1] = molecular target: T2, B2 bradykinin receptor (Cavia porcellus) (UniProt O70526); experiment: Inhibition of BK-induced bronchoconstriction in Dunkin Hartley guinea pig at 100 nmol/kg, it; format: functional; parameters: scale not given: the % may be the effect or the level left
T2 sequence (whole entry): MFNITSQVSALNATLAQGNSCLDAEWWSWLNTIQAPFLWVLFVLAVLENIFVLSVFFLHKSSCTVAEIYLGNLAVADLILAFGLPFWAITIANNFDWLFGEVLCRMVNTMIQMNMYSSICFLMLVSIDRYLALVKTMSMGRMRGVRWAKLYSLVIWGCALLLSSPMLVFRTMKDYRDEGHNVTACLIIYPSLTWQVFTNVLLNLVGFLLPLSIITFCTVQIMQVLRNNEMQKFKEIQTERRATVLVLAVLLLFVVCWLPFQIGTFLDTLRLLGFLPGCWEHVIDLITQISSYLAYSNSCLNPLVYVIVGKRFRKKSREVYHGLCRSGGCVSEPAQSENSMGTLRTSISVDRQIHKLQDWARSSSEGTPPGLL
In short: (§1)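 Compound was given intratracheally to anaesthetized guinea pigs. Five min later, BK (10 nmol/kg iv) challenge was given and repeated every 30 min for 210 min. Pulmonary insufflation pressure was monitored. Result is Σ%: residual BK response as % of basal, normalized to control at 5–210 min time points, expressed as % of theoretical maximum.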

B2 bradykinin receptor [2] = molecular target: T3, B2 bradykinin receptor (Homo sapiens, UniProt P30411); experiment: Displacement of [3H]BK from human bradykinin B2 receptor transfected in CHO cells; format: cell-based
T3 sequence (P30411 whole entry): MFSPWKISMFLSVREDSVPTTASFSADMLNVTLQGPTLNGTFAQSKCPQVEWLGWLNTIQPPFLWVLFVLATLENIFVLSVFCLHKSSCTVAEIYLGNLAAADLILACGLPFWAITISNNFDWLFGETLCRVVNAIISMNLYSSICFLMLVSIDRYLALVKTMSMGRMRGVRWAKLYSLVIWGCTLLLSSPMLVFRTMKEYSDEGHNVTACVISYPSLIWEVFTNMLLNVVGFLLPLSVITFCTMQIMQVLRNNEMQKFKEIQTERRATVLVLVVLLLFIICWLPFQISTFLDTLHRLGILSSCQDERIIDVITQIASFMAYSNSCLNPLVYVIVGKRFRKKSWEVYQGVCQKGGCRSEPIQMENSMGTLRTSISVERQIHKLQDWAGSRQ
In short: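 pKi from inhibition of specific [3H]-BK binding to membrane preparations of CHO cells stably transfected with the human B2 receptor.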

B2 bradykinin receptor [3] = molecular target: T3, B2 bradykinin receptor; experiment: Antagonist potency at human bradykinin B2 receptor assessed as effect on inositol monophosphate accumulation in CHOdhfr- cells; format: functional, cell-based; settings: read-out: pA2 (converted)
In short: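 pA2 derived from antagonism of bradykinin-stimulated inositol monophosphate accumulation in CHOdhfr- cells stably transfected with the human B2 receptor.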

[4] = molecular target: T2, B2 bradykinin receptor (Cavia porcellus); experiment: Effect on BK-induced hypotension in Dunkin Hartley guinea pig at 100 nmol/kg, it; format: functional
In short: (§2)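 Compound was given intratracheally to anaesthetized guinea pigs. Five min later, BK (10 nmol/kg iv) challenge was given and repeated every 30 min for 210 min. Blood pressure was monitored. Result is Σ%: residual BK response as % of basal, normalized to control at each observation time (5–210 min), expressed as % of theoretical maximum.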

[5] = molecular target: T2, B2 bradykinin receptor (Cavia porcellus); experiment: Effect on BK-induced hypotension in Dunkin Hartley guinea pig at 300 nmol/kg, it; format: functional; in short: as §2
[6] = molecular target: T2, B2 bradykinin receptor (Cavia porcellus); experiment: Inhibition of BK-induced bronchoconstriction in Dunkin Hartley guinea pig at 300 nmol/kg, it; format: functional; parameters: scale not given: the % may be the effect or the level left; in short: as §1

Row | SMILES | Ki (B1 bradykinin receptor) | Activity [1] | Ki (B2 bradykinin receptor [2]) | Kb (B2 bradykinin receptor [3]) | Activity [4] | Activity [5] | Activity [6]
1 | Cc1cc(C)c2cccc(OCc3c(Cl)ccc(S(=O)(=O)NC4(C(=O)N5CCN(C(=O)[C@H](CCCCNC(=N)N)[N+](C)(C)C)CC5)CCCC4)c3Cl)c2n1 | > 10000 nM | 61% | 0.1 nM | 0.631 nM | 90% |  | 
2 | CC(=O)N1CCC(NS(=O)(=O)c2ccc(Cl)c(COc3cccc4c(C)cc(C)nc34)c2Cl)(C(=O)N2CCN(C(=O)[C@@H](N)CCC[N+](C)(C)C)CC2)CC1 | > 10000 nM |  | 0.158 nM | 1.26 nM |  |  | 
3 | Cc1cc(C)c2cccc(OCc3c(Cl)ccc(S(=O)(=O)NC4(C(=O)N5CCN(C(=O)CCCCCNC(=N)N)CC5)CCCC4)c3Cl)c2n1 | > 10000 nM |  | 1.26 nM | 2 nM |  |  | 
4 | Cc1cc(C)c2cccc(OCc3c(Cl)ccc(S(=O)(=O)NC4(C(=O)N5CCN(C(=N)NCCC[N+](C)(C)C)CC5)CCCC4)c3Cl)c2n1 | > 10000 nM |  | 0.398 nM | 1.58 nM |  | 87% | 17%
5 | Cc1cc(C)c2cccc(OCc3c(Cl)ccc(S(=O)(=O)NC4(C(=O)N5CCN(C(=O)[C@H](CCCC[N+](C)(C)C)[N+](C)(C)C)CC5)CCCC4)c3Cl)c2n1 | > 10000 nM |  | 0.2 nM | 6.31 nM |  |  | 
6 | Cc1cc(C)c2cccc(OCc3c(Cl)ccc(S(=O)(=O)NC4(C(=O)N5CCN(C(=O)C[C@@H](N)CCC[N+](C)(C)C)CC5)CCCC4)c3Cl)c2n1 | > 10000 nM | 57% | 0.2 nM | 1.58 nM | 96% |  | 
7 | Cc1cc(C)c2cccc(OCc3c(Cl)ccc(S(=O)(=O)NC4(C(=O)N5CCN(C(=O)CCCCC[N+](C)(C)C)CC5)CCCC4)c3Cl)c2n1 | > 10000 nM |  |  | 5.01 nM |  |  | 
8 | Cc1cc(C)c2cccc(OCc3c(Cl)ccc(S(=O)(=O)NC4(C(=O)N5CCN(C(=O)[C@H](CCCN)[N+](C)(C)C)CC5)CCCC4)c3Cl)c2n1 | > 10000 nM | 43% | 0.251 nM | 0.501 nM | 82% |  | 
9 | Cc1cc(C)c2cccc(OCc3c(Cl)ccc(S(=O)(=O)NC4(C(=O)N5CCN(C(=O)[C@H](CCCCN)[N+](C)(C)C)CC5)CCCC4)c3Cl)c2n1 | > 10000 nM | 39% |  | 1.58 nM | 84% |  | 
10 | Cc1cc(C)c2cccc(OCc3c(Cl)ccc(S(=O)(=O)NC4(C(=O)N5CCN(C(=O)C[N+](C)(C)C)CC5)CCCC4)c3Cl)c2n1 | > 10000 nM | 54% | 0.398 nM | 5.01 nM | 91% |  | 
11 | Cc1cc(C)c2cccc(OCc3c(Cl)ccc(S(=O)(=O)NC4(C(=O)N5CCN(C(=O)[C@H](CCC[N+](C)(C)C)[N+](C)(C)C)CC5)CCCC4)c3Cl)c2n1 | > 10000 nM |  | 0.2 nM | 2.51 nM |  |  | 
12 | Cc1cc(C)c2cccc(OCc3c(Cl)ccc(S(=O)(=O)NC4(C(=O)N5CCN(C(=O)[C@@H](N)CCC[N+](C)(C)C)CC5)CCCC4)c3Cl)c2n1 | > 10000 nM | 24% | 0.0501 nM | 0.501 nM | 100% |  | 
13 | Cc1cc(C)c2cccc(OCc3c(Cl)ccc(S(=O)(=O)NC4(C(=O)N5CCN(C(=N)NCCCN(C)C)CC5)CCCC4)c3Cl)c2n1 | > 10000 nM |  | 0.631 nM | 0.501 nM |  | 69% | 24%
14 | Cc1cc(C)c2cccc(OCc3c(Cl)ccc(S(=O)(=O)NC4(C(=O)N5CCN(C(=O)CCCC[N+](C)(C)C)CC5)CCCC4)c3Cl)c2n1 | > 10000 nM |  | 0.251 nM | 1.58 nM |  |  | 
15 | Cc1cc(C)c2cccc(OCc3c(Cl)ccc(S(=O)(=O)NC4(C(=O)N5CCN(C(=O)C[C@H](CCCN)[N+](C)(C)C)CC5)CCCC4)c3Cl)c2n1 | > 10000 nM | 72% | 0.126 nM | 1.26 nM | 94% |  | 
16 | Cc1cc(C)c2cccc(OCc3c(Cl)ccc(S(=O)(=O)NC4(C(=O)N5CCN(C(=O)[C@@H](N)CCC[N+](C)(C)C)CC5)CCN(C)CC4)c3Cl)c2n1 | > 10000 nM | 40% | 0.0794 nM | 0.251 nM | 86% |  | 
17 | Cc1cc(C)c2cccc(OCc3c(Cl)ccc(S(=O)(=O)NC4(C(=O)N5CCN(C(=O)[C@H](CCCCN(C)C)N(C)C)CC5)CCCC4)c3Cl)c2n1 | > 10000 nM |  | 0.2 nM | 3.16 nM |  |  | 
18 | Cc1cc(C)c2cccc(OCc3c(Cl)ccc(S(=O)(=O)NC4(C(=O)N5CCN(C(=O)C[C@@H](N)CCCNC(=N)N)CC5)CCCC4)c3Cl)c2n1 | > 10000 nM | 78% |  | 0.794 nM | 100% |  | 
19 | Cc1cc(C)c2cccc(OCc3c(Cl)ccc(S(=O)(=O)NC4(C(=O)N5CCN(C(=O)[C@@H](N)CCC[N+](C)(C)C)CC5)CCSCC4)c3Cl)c2n1 | > 10000 nM | 59% | 0.0501 nM | 0.158 nM | 89% |  | 
20 | Cc1cc(C)c2cccc(OCc3c(Cl)ccc(S(=O)(=O)NC4(C(=O)N5CCN(C(=O)[C@@H](N)CCCCN)CC5)CCCC4)c3Cl)c2n1 | > 10000 nM |  | 0.316 nM | 2 nM |  |  | 
21 | Cc1cc(C)c2cccc(OCc3c(Cl)ccc(S(=O)(=O)NC4(C(=O)N5CCN(C(=O)CCC[N+](C)(C)C)CC5)CCCC4)c3Cl)c2n1 | > 10000 nM | 65% |  | 2 nM | 83% |  | 
22 | Cc1cc(C)c2cccc(OCc3c(Cl)ccc(S(=O)(=O)NC4(C(=O)N5CCN(C(=O)[C@@H](N)CC[N+](C)(C)C)CC5)CCCC4)c3Cl)c2n1 | > 10000 nM | 45% | 0.316 nM | 2 nM | 87% |  | 
23 | Cc1cc(C)c2cccc(OCc3c(Cl)ccc(S(=O)(=O)NC4(C(=O)N5CCN(C(=O)[C@@H](N)CCCC[N+](C)(C)C)CC5)CCCC4)c3Cl)c2n1 | > 10000 nM | 35% |  | 1.26 nM | 94% |  | 
24 | Cc1cc(C)c2cccc(OCc3c(Cl)ccc(S(=O)(=O)NC4(C(=O)N5CCN(C(=O)[C@@H](N)CCC[N+](C)(C)C)CC5)CCNCC4)c3Cl)c2n1 | > 10000 nM |  | 0.501 nM | 1.58 nM |  |  | 
25 | Cc1cc(C)c2cccc(OCc3c(Cl)ccc(S(=O)(=O)NC4(C(=O)N5CCN(C(=O)C[C@@H](N)CCCN)CC5)CCCC4)c3Cl)c2n1 | > 10000 nM | 46% | 0.631 nM | 0.501 nM | 100% |  | 
